Calls of active or inactive are those of the source. The calls are words filed in the database; no cut-off is given here.

Here are results for 29 compounds from ChEMBL document CHEMBL3992521, “Pyrimidinyl Biphenylureas: Identification of New Lead Compounds as Allosteric Modulators of the Cannabinoid Receptor CB1” (J Med Chem, 2017).

Experiment [1] concerns the target Cannabinoid receptor 1 (Homo sapiens) (UniProt P21554). Kind of experiment: Positive allosteric modulation of CB1 receptor (unknown origin) expressed in HEK293T cell membranes assessed as increase in [3H]CP55,940 binding by liquid scintillation counting method. An outline of the steps: (§1)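 Membranes from HEK293T cells transiently expressing CB1 (harvested 24 h post-transfection) incubated with 0.5 nM [3H]CP55,940 and at least nine modulator concentrations (100 pM–100 µM) in TME buffer pH 7.4 with 0.2% fatty acid-free BSA; nonspecific binding with 1 µM unlabeled CP55,940; filtration. KB and cooperativity α from nonlinear regression; duplicate, ≥3 experiments, 95% confidence limits.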

For experiment [2] the target is unchanged. Kind of experiment: Positive allosteric modulation of CB1 receptor (unknown origin) expressed in HEK293T cell membranes assessed as increase in [3H]CP55,940 binding up to 32 uM by liquid scintillation counting method. An outline of the steps:
as §1

Experiment [3] has the same target. The experiment can be described thus: Allosteric modulation at CB1 receptor (unknown origin) expressed in HEK293T cell membranes assessed as inhibition of CP55,940 induced [35S]GTPgammaS binding after 1 hr by liquid scintillation counting method. The class given is functional. An outline of the steps: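 HEK293T cells transiently transfected with CB1 (calcium phosphate), membranes harvested 24 h later; 7.5 µg membrane incubated 1 h at 30 °C with CP55,940 1 µM, 0.1 nM [35S]GTPγS, 5 µM GDP, 0.1% BSA in Tris-HCl pH 7.4/MgCl2/EGTA/NaCl buffer, varying modulator concentrations. Nonspecific binding with 10 µM unlabeled GTPγS; filtration. Expressed as % of CP55,940 signal; duplicate, ≥3 independent experiments.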
For orientation: Binding of GTPγS marks nucleotide exchange on a G protein.

For experiment [4] the target is unchanged. Kind of experiment: Positive allosteric modulation of CB1 receptor (unknown origin) expressed in HEK293T cell membrane assessed as increase in beta-arrestin mediated ERK1/2 phosphorylation at 10 uM in presence of G-protein sensitive pertussis toxin incubated for 5 mins by Western blot method. It counts as cell-based. An outline of the steps:
(§2)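 CB1-transfected HEK293T cells carried control, β-arrestin 1 or β-arrestin 2 siRNA, or were pretreated 12 h at 37 °C with PTX 5 ng/mL. They were then washed and given allosteric modulator 10 μM alone for 5 min, with DMSO vehicle as control. ERK1/2 phosphorylation was read by Western blot of 13 µg lysate protein using phospho- and total p44/42 antibodies.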
Background: A western blot detects proteins with antibodies after separation by electrophoresis.

Experiment [5] has the same target. Kind of experiment: Positive allosteric modulation of CB1 receptor (unknown origin) expressed in HEK293T cell membrane assessed as ERK1/2 phosphorylation in presence of beta-arrestin1 siRNA at 10 uM incubated for 5 mins by Western blot method. It counts as cell-based. The essentials:
as §2

Chain of Cannabinoid receptor 1 (Homo sapiens) (P21554 whole entry): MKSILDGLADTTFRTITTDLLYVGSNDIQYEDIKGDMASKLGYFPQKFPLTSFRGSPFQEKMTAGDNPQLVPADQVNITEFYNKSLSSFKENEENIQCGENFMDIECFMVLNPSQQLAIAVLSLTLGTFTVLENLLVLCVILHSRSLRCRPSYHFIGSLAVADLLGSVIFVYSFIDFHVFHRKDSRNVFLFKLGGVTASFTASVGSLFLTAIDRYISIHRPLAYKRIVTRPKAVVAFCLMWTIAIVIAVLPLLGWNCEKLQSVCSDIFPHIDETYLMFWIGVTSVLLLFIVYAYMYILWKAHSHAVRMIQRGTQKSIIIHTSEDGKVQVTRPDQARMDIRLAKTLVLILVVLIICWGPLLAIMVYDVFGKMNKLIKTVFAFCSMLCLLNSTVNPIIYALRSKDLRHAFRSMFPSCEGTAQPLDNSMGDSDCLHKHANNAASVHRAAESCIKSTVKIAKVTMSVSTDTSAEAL

Regarding `O=C(Nc1ccc(O)cc1)Nc1cccc(-c2nccc(N3CCCC3)n2)c1`, the result in experiment [1] and in experiment [2] was inactive. Consider `CN(C)c1ccnc(-c2cccc(NC(=O)Nc3ccc(F)cc3)c2)n1`, for which the Kb in experiment [1] is 1220 nM. Consider `CC(=O)c1ccc(NC(=O)Nc2cccc(-c3nccc(N4CCCC4)n3)c2)cc1`, for which the Kb in experiment [1] came to 2110 nM.

As to `CN(C)c1ccnc(-c2cccc(NC(=O)Nc3ccc(C#N)cc3)c2)n1`, in experiment [1], the Kb was found to be 313 nM.

Regarding `O=C(Nc1ccc(C(=O)O)cc1)Nc1cccc(-c2nccc(N3CCCC3)n2)c1`, the result in experiment [1] and in experiment [2] was inactive. As for `CN(C)c1ccnc(-c2cccc(NC(=O)Nc3ccc(I)cc3)c2)n1`, the Kb in experiment [1] came to 997 nM.

On to `O=C(Nc1ccc(Br)cc1)Nc1cccc(-c2nccc(N3CCCC3)n2)c1`, for which the Kb in experiment [1] was determined as 102 nM. For `N#Cc1ccc(NC(=O)Nc2cccc(-c3nccc(N4CCC4)n3)c2)cc1`, the Kb in experiment [1] turned out to be 211 nM.

In the case of `CN(C)c1ccnc(-c2cccc(NC(=O)Nc3cccc(F)c3)c2)n1`, in experiment [1], the Kb is 670 nM. `N#Cc1ccc(NC(=O)Nc2cccc(-c3nccc(N4CCCC4)n3)c2)cc1`: in experiment [1], the Kb amounted to 49.1 nM. In experiment [3], the inhibition result was “Dose-dependent effect”. In addition, the outcome in experiment [4] and in experiment [5] was Active. `CCOC(=O)c1ccc(NC(=O)Nc2cccc(-c3nccc(N4CCCC4)n3)c2)cc1`: the Kb in experiment [1] worked out at 463 nM. Regarding `CN(C)c1nccc(-c2cccc(NC(=O)Nc3ccc(I)cc3)c2)n1`, the Kb in experiment [1] was 965 nM. Consider `N#Cc1ccc(NC(=O)Nc2cccc(-c3nccc(NC4CC4)n3)c2)cc1`, for which the Kb in experiment [1] worked out at 97.7 nM. On to `COc1ccc(NC(=O)Nc2cccc(-c3nccc(N4CCCC4)n3)c2)cc1`, for which, in experiment [1], the Kb turned out to be 1830 nM. On the same count and under the same terms, with `CCN(C)c1ccnc(-c2cccc(NC(=O)Nc3ccc(C#N)cc3)c2)n1` the figure was 207 nM; with `O=C(Nc1ccc(F)cc1)Nc1cccc(-c2ccnc(N3CCCC3)n2)c1`, 196 nM. Take `N#Cc1cccc(NC(=O)Nc2cccc(-c3nccc(N4CCCC4)n3)c2)c1`: in experiment [1], the Kb is 1980 nM.

Turning to `CN(C)c1nccc(-c2cccc(NC(=O)Nc3ccc(C#N)cc3)c2)n1`, the Kb in experiment [1] was found to be 417 nM.

With `O=C(Nc1ccc(F)cc1)Nc1cccc(-c2nccc(N3CCCC3)n2)c1`, the Kb in experiment [1] was 223 nM. For `CN(C)c1ccnc(-c2cccc(NC(=O)Nc3ccc(C(F)(F)F)cc3)c2)n1`, in experiment [1], the Kb was found to be 144 nM.

For the compound `O=C(Nc1ccc(Cl)cc1)Nc1cccc(-c2ccnc(N3CCCC3)n2)c1`, the Kb in experiment [1] amounted to 227 nM. For the same compound, the inhibition result in experiment [3] is “Dose-dependent effect”. Regarding `O=C(Nc1ccc(Cl)cc1)Nc1cccc(-c2nccc(N3CCCC3)n2)c1`, in experiment [1], the Kb was determined as 264 nM. For the same compound, in experiment [3], the inhibition result is “Dose-dependent effect”.

As to `CCN(CC)c1ccnc(-c2cccc(NC(=O)Nc3ccc(C#N)cc3)c2)n1`, the Kb in experiment [1] amounted to 69.6 nM. Further, in experiment [3], the inhibition entry was “Dose-dependent effect”. For the compound `CN(C)c1nccc(-c2cccc(NC(=O)Nc3cccc(F)c3)c2)n1`, in experiment [1], the Kb is 967 nM. `O=C(Nc1ccc(Br)cc1)Nc1cccc(-c2ccnc(N3CCCC3)n2)c1`: the Kb in experiment [1] worked out at 395 nM.

For the compound `N#Cc1ccc(NC(=O)Nc2cccc(-c3nccc(N4CCCCC4)n3)c2)cc1`, the Kb in experiment [1] stood at 66.4 nM.

As to `CN(C)c1nccc(-c2cccc(NC(=O)Nc3ccc(F)cc3)c2)n1`, in experiment [1], the Kb was found to be 1120 nM.

As for `N#Cc1ccc(NC(=O)Nc2cccc(-c3ccnc(N4CCCC4)n3)c2)cc1`, in experiment [1], the Kb turned out to be 168 nM. For the same compound, the inhibition result in experiment [3] is “Dose-dependent effect”. Further, the result in experiment [4] and in experiment [5] was Active. For `O=C(Nc1ccc(Cl)cc1)Nc1cccc(-c2cccc(N3CCCC3)n2)c1`, the inhibition result in experiment [3] was “Dose-dependent effect”. Further, the result in experiment [5] was Active.
